From ChEMBL document CHEMBL1150162, “Antimicrobial activities of naphthazarins from Arnebia euchroma” (2002)
Values after ≈ are worked out from the molar mass of the structure shown. Active and inactive are the calls of the source. The calls are words filed in the database; no cut-off is given here.

Legend:
Pseudomonas aeruginosa = assay: Antibacterial activity against Pseudomonas aeruginosa up to 100 ug/mL after 24 hrs by broth microdilution method; assay type: functional, organism-based
Procedure, shortened: (§1)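 Broth microdilution with 2-fold serial dilutions in LB broth, compounds from DMSO stocks (DMSO below 5% final), inoculum about 5 × 10^5 CFU/mL. Incubated 24 h at 35 °C in ambient air. MIC is the lowest concentration with no visible growth. Experiments repeated three times.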

Enterococcus faecalis [1] = assay: Antibacterial activity against vancomycin-resistant Enterococcus faecalis CKU-17 expressing VanB after 48 hrs by broth microdilution method; assay type: functional; details: CKU-17, 48 h
Enterococcus faecium [2] = assay: Antibacterial activity against vancomycin-resistant Enterococcus faecium F935 expressing VanA assessed as reduction of bacterial count by time kill assay; assay type: functional, organism-based
Procedure, shortened: (§2)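 Time-kill in LB broth with multiples of the broth microdilution MIC (1/2 to 8× MIC). Starting inoculum about 5 × 10^5 CFU/mL, incubated at 35 °C. Samples taken at 0, 2, 4, 6 and 24 h, dilution-plated on LB agar, and counted after 24 h. Detection limit 100 CFU/mL.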

Enterococcus faecalis [3] = assay: Antibacterial activity against Enterococcus faecalis after 48 hrs by broth microdilution method; assay type: functional
Escherichia coli = assay: Antibacterial activity against Escherichia coli up to 100 ug/mL after 24 hrs by broth microdilution method; assay type: functional, organism-based; procedure, shortened: as §1
Enterococcus faecium [4] = assay: Ratio of MBC to MIC for vancomycin-resistant Enterococcus faecium F935 expressing VanA; assay type: functional
Enterococcus faecalis [5] = assay: Antibacterial activity against Enterococcus faecalis after 24 hrs by broth microdilution method; assay type: functional
Procedure, shortened: (§3)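 2-fold serial dilutions of test agent in LB broth, DMSO under 5% final. Inoculum about 5 × 10^5 CFU/mL, confirmed by LB agar plating. Incubated 24 h at 35 °C in ambient air. MIC is the lowest concentration with no visible growth. Three repeats; oxacillin, vancomycin and chloramphenicol as positive controls.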

OVCAR-3 = assay: Cytotoxicity against human OVCAR-3 cells after 48 hrs by MTT assay; assay type: functional; details: OVCAR-3, 48 h, read-out: CD50 (the source's name)
Procedure, shortened: (§4)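 Cells seeded at 5 × 10^3 per well, grown 24 h, then given 2-fold dilutions of sample for 48 h. Medium replaced with serum-free medium, MTT added (5 mg/mL stock) for 2 h at 37 °C, formazan dissolved in DMSO, OD read at 550 nm. CD50 is the concentration giving 50% reduction in net cell increase. Quadruplicate, repeated at least twice.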

HepG2 = assay: Cytotoxicity against human HepG2 cells after 48 hrs by MTT assay; assay type: functional; details: HepG2, 48 h, read-out: CD50 (the source's name); procedure, shortened: as §4
Staphylococcus aureus [6] = assay: Antibacterial activity against Staphylococcus aureus after 48 hrs by broth microdilution method; assay type: functional
Enterococcus faecalis [7] = assay: Antibacterial activity against vancomycin-resistant Enterococcus faecalis CKU-17 expressing VanB after 24 hrs by broth microdilution method; assay type: functional; details: CKU-17, 24 h; procedure, shortened: as §3
Staphylococcus aureus [8] = assay: Antibacterial activity against methicillin-resistant Staphylococcus aureus 8-8S after 24 hrs by broth microdilution method; assay type: functional
Procedure, shortened: as §3, with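 “in […]” for “in LB”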

Staphylococcus aureus [9] = assay: Antibacterial activity against Staphylococcus aureus after 24 hrs by broth microdilution method; assay type: functional
Procedure, shortened: as §3, with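 “in […]” for “in LB”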

Enterococcus faecalis [10] = assay: Ratio of MBC to MIC for Enterococcus faecalis; assay type: functional
Staphylococcus aureus [11] = assay: Antibacterial activity against methicillin-resistant Staphylococcus aureus 8-8S assessed as reduction of bacterial count at MIC within 2 hrs by time kill assay; assay type: functional, organism-based
Procedure, shortened: (§5)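 Time-kill in Mueller-Hinton broth with multiples of the broth microdilution MIC. Starting inoculum about 5 × 10^5 CFU/mL, incubated at 35 °C. Samples taken at 0, 2, 4, 6 and 24 h, dilution-plated on LB agar, and counted after 24 h. Detection limit 100 CFU/mL; bactericidal means 3 log or greater reduction.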

Staphylococcus aureus [12] = assay: Ratio of MBC to MIC for Staphylococcus aureus; assay type: functional
Enterococcus faecium [13] = assay: Antibacterial activity against vancomycin-resistant Enterococcus faecium F935 expressing VanA after 24 hrs by broth microdilution method; assay type: functional; details: F935, 24 h; procedure, shortened: as §3
Staphylococcus aureus [14] = assay: Antibacterial activity against methicillin-resistant Staphylococcus aureus 8-8S assessed as reduction of bacterial count at 0.5 MIC within 2 hrs by time kill assay; assay type: functional; parameters: scale not given: the % may be the effect or the level left; procedure, shortened: as §5
Enterococcus faecalis [15] = assay: Antibacterial activity against vancomycin-resistant Enterococcus faecalis CKU-17 expressing VanB assessed as reduction of bacterial count by time kill assay; assay type: functional, organism-based; procedure, shortened: as §2
HeLa = assay: Cytotoxicity against human HeLa cells after 48 hrs by MTT assay; assay type: functional; details: read-out: CD50 (the source's name); procedure, shortened: as §4
Staphylococcus aureus [16] = assay: Antibacterial activity against methicillin-resistant Staphylococcus aureus 8-8S after 48 hrs by broth microdilution method; assay type: functional
Enterococcus faecium [17] = assay: Antibacterial activity against vancomycin-resistant Enterococcus faecium F935 expressing VanA after 48 hrs by broth microdilution method; assay type: functional; details: F935, 48 h
Enterococcus faecalis [18] = assay: Antibacterial activity against vancomycin-resistant Enterococcus faecalis CKU-17 expressing VanB assessed as reduction of bacterial count at MIC up to 6 hrs by time kill assay; assay type: functional, organism-based; procedure, shortened: as §2
Enterococcus faecium [19] = assay: Antibacterial activity against vancomycin-resistant Enterococcus faecium F935 expressing VanA assessed as reduction of bacterial count at MIC up to 6 hrs by time kill assay; assay type: functional, organism-based; procedure, shortened: as §2
Enterococcus faecium [20] = assay: Antibacterial activity against vancomycin-resistant Enterococcus faecium F935 expressing VanA assessed as reduction of bacterial count at >=2 times MIC concentration within 4 hrs by time kill assay; assay type: functional, organism-based; procedure, shortened: as §2
Enterococcus faecalis [21] = assay: Antibacterial activity against vancomycin-resistant Enterococcus faecalis CKU-17 expressing VanB assessed as reduction of bacterial count at >=2 times MIC within 4 hrs by time kill assay; assay type: functional, organism-based; procedure, shortened: as §2
Enterococcus faecalis [22] = assay: Ratio of MBC to MIC for vancomycin-resistant Enterococcus faecalis CKU-17 expressing VanB; assay type: functional
Staphylococcus aureus [23] = assay: Ratio of MBC to MIC for methicillin-resistant Staphylococcus aureus 8-8S; assay type: functional

Structure (SMILES): CC(=O)O[C@@H](CC=C(C)C)C1=CC(=O)c2c(O)ccc(O)c2C1=O [ACETYLALKANNIN]
- Activity (Pseudomonas aeruginosa): inactive
- MBC (Enterococcus faecalis [1]): 6.25 µg/mL (≈ 18.9 µM)
- Activity (Enterococcus faecium [2]): Dose-dependent effect
- MBC (Enterococcus faecalis [3]): 3.13 µg/mL (≈ 9.48 µM)
- Activity (Escherichia coli): inactive
- Ratio (Enterococcus faecium [4]): <=2
- MIC (Enterococcus faecalis [5]): 3.13 µg/mL (≈ 9.48 µM)
- CC50 (OVCAR-3): 1.5 µg/mL (≈ 4.54 µM)
- CC50 (HepG2): 2 µg/mL (≈ 6.05 µM)
- MBC (Staphylococcus aureus [6]): 1.56 µg/mL (≈ 4.72 µM)
- MIC (Enterococcus faecalis [7]): 6.25 µg/mL (≈ 18.9 µM)
- MIC (Staphylococcus aureus [8]): 1.56 µg/mL (≈ 4.72 µM)
- MIC (Staphylococcus aureus [9]): 1.56 µg/mL (≈ 4.72 µM)
- Ratio (Enterococcus faecalis [10]): <=2
- Activity (Staphylococcus aureus [11]): Active
- Ratio (Staphylococcus aureus [12]): <=2
- MIC (Enterococcus faecium [13]): 6.25 µg/mL (≈ 18.9 µM)
- Activity (Staphylococcus aureus [14]): >=99.9%
- Activity (Enterococcus faecalis [15]): Dose-dependent effect
- CC50 (HeLa): 1.5 µg/mL (≈ 4.54 µM)
- MBC (Staphylococcus aureus [16]): 1.56 µg/mL (≈ 4.72 µM)
- MBC (Enterococcus faecium [17]): 6.25 µg/mL (≈ 18.9 µM)

Structure (SMILES): CC(C)=CC[C@H](OC(=O)CC(C)C)C1=CC(=O)c2c(O)ccc(O)c2C1=O [ISOVALERYL ALKANNIN]
- Activity (Pseudomonas aeruginosa): inactive
- MBC (Enterococcus faecalis [1]): 3.13 µg/mL (≈ 8.4 µM)
- MBC (Enterococcus faecalis [3]): 3.13 µg/mL (≈ 8.4 µM)
- Activity (Escherichia coli): inactive
- Activity (Enterococcus faecalis [18]): Active
- Ratio (Enterococcus faecium [4]): <=2
- Activity (Enterococcus faecium [19]): Active
- MIC (Enterococcus faecalis [5]): 3.13 µg/mL (≈ 8.4 µM)
- CC50 (OVCAR-3): 0.9 µg/mL (≈ 2.42 µM)
- CC50 (HepG2): 2.2 µg/mL (≈ 5.91 µM)
- MBC (Staphylococcus aureus [6]): 1.56 µg/mL (≈ 4.19 µM)
- MIC (Enterococcus faecalis [7]): 3.13 µg/mL (≈ 8.4 µM)
- MIC (Staphylococcus aureus [8]): 3.13 µg/mL (≈ 8.4 µM)
- Activity (Enterococcus faecium [20]): Active
- MIC (Staphylococcus aureus [9]): 1.56 µg/mL (≈ 4.19 µM)
- Ratio (Enterococcus faecalis [10]): <=2
- Activity (Enterococcus faecalis [21]): Active
- Ratio (Staphylococcus aureus [12]): <=2
- MIC (Enterococcus faecium [13]): 3.13 µg/mL (≈ 8.4 µM)
- CC50 (HeLa): 1.7 µg/mL (≈ 4.56 µM)
- MBC (Staphylococcus aureus [16]): 3.13 µg/mL (≈ 8.4 µM)
- MBC (Enterococcus faecium [17]): 3.13 µg/mL (≈ 8.4 µM)

Structure (SMILES): CC1=CC(=O)c2c(O)cccc2C1=O [PLUMBAGIN]
- MBC (Enterococcus faecalis [1]): 50 µg/mL (≈ 266 µM)
- MBC (Enterococcus faecalis [3]): 100 µg/mL (≈ 531 µM)
- Ratio (Enterococcus faecium [4]): >=4
- MIC (Enterococcus faecalis [5]): 25 µg/mL (≈ 133 µM)
- MBC (Staphylococcus aureus [6]): 25 µg/mL (≈ 133 µM)
- MIC (Enterococcus faecalis [7]): 12.5 µg/mL (≈ 66.4 µM)
- MIC (Staphylococcus aureus [8]): 3.13 µg/mL (≈ 16.6 µM)
- Ratio (Enterococcus faecalis [22]): >=4
- MIC (Staphylococcus aureus [9]): 3.13 µg/mL (≈ 16.6 µM)
- Ratio (Enterococcus faecalis [10]): >=4
- Ratio (Staphylococcus aureus [12]): >=4
- MIC (Enterococcus faecium [13]): 12.5 µg/mL (≈ 66.4 µM)
- Ratio (Staphylococcus aureus [23]): >=4
- MBC (Staphylococcus aureus [16]): 25 µg/mL (≈ 133 µM)
- MBC (Enterococcus faecium [17]): 50 µg/mL (≈ 266 µM)
